We go through 7 compounds from ChEMBL document CHEMBL1132114, “Chemical syntheses and biological studies on dimeric chimeras of oxytocin and the V(2)-antagonist, d(CH(2))(5)[D-Ile(2), Ile(4)]arginine vasopressin” (J Med Chem, 1999).

Assay [1] has as its system Rattus norvegicus. The experiment in a line: Volume of excreted urine in 5 hr after administration in 4% water loaded rats. In kind it is functional. The essentials:
(§1)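 Fasted (16 h) conscious male Wistar rats, without water load or loaded by stomach catheter with tap water at 4% of body weight, then dosed subcutaneously at 50 nmol/kg (saline control). Urine collected in individual metabolic cages and total volume recorded over 5 h. Groups of 4–5 rats, 2–3 independent days; mean ± SEM.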

Assay [2] is filed under the species Rattus norvegicus. In words: In vitro uterotonic activity was determined. In kind it is functional. The essentials:
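Uterine preparations from Wistar rats estrogenized 24–48 h beforehand were tested in vitro without magnesium ions. Synthetic oxytocin served as standard. Single or cumulative dose–response curves were built, and activity was obtained by comparing threshold doses of standard and analogue. Averages of 3–5 experiments, in IU/mg.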

Assay [3] has as its system Rattus norvegicus. In words: In vivo pressor response in rats. Format: functional. The essentials: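 Vasopressor test in phenoxybenzamine-treated male Wistar rats against a synthetic arginine vasopressin standard. Activity came from comparing threshold doses of standard and analogue on dose–response curves. Averages of 3–5 experiments.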
The subject of assay [4] is Rattus norvegicus. The experiment in a line: In vivo antidiuretic in conscious rats. In kind it is functional, Urine. The essentials: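 Modified Burn test in conscious male Wistar rats fasted 16 h and loaded orally by catheter with tap water (4% of body weight). Compounds or saline injected subcutaneously at 1–100 nmol/kg. Urine collected over 5 h in metabolic cages. Groups of 4–5 rats; each dose run in 2–3 independent experiments.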

Assay [5] concerns Rattus norvegicus. In words: In vivo uterotonic activity in rats. In kind it is functional. The essentials:
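In vivo uterotonic test in Wistar rats estrogenized 24–48 h before the experiment, with compounds given intravenously. Synthetic oxytocin served as standard. Activity came from comparing threshold doses on dose–response curves. Averages of 3–5 experiments, in IU/mg.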

The test system of assay [6] is Rattus norvegicus. The experiment in a line: Excreted total Na+ in 4% water loaded rats after administration of the compound. In kind it is functional. The essentials:
(§2)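 Conscious male Wistar rats fasted 16 h, given either no water load or tap water at 4% of body weight by stomach catheter; compound given subcutaneously at 50 nmol/kg right after loading. Rats kept in individual metabolic cages, urine collected over 5 h; total Na+ and K+ measured by flame spectrophotometry. Groups of 4–5 rats, 2–3 independent days; mean ± SEM.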

In assay [7] the test system is Rattus norvegicus. In words: Excreted total K+ in 4% water loaded rats after administration of the compound. Format: functional, organism-based. The essentials:
as §2

The species entered for assay [8] is Rattus norvegicus. The experiment in a line: diuresis half-time in 4% water loaded rats. Format: functional, organism-based. The essentials: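 After a 16-h fast, conscious male Wistar rats received tap water at 4% of body weight by stomach catheter, then compound subcutaneously at 50 nmol/kg. Urine output followed every 15 min for 5 h in metabolic cages. Half-time taken as the time at which half the water load was excreted. Mean ± SEM.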

Assay [9] has as its system Rattus norvegicus. In words: Excreted total Na+ in 0% water loaded rats after administration of the compound. Format: functional. The essentials: as §2
Assay [10] has as its system Rattus norvegicus. In words: Volume of excreted urine in 5 h after administration in 0% water loaded rats. In kind it is functional. The essentials:
as §1

Assay [11] has as its system Rattus norvegicus. In words: Excreted total K+ in 0% water loaded rats after administration of the compound. In kind it is functional, organism-based. The essentials:
as §2

The subject of assay [12] is Rattus norvegicus. In words: In vivo antidiuretic in anesth rats. In kind it is functional, Urine.
Assay [13] concerns Rattus norvegicus. In words: Volume of excreted urine in 5 hr after administration in 0% water loaded rats. In kind it is functional. The essentials: as §1

In the assay with Rattus norvegicus [1], `CC[C@H](C)[C@@H]1NC(=O)[C@H](Cc2ccc(O)cc2)NC(=O)[C@@H](N)CSSC[C@@H](C(=O)N2CCC[C@H]2C(=O)N[C@@H](CC(C)C)C(=O)NCC(N)=O)NC(=O)[C@H](CC(N)=O)NC(=O)[C@H](CCC(N)=O)NC(=O)[C@H]([C@@H](C)CC)NC(=O)[C@H](Cc2ccc(O)cc2)NC(=O)[C@@H](N)CSSC[C@@H](C(=O)N2CCC[C@H]2C(=O)N[C@@H](CC(C)C)C(=O)NCC(N)=O)NC(=O)[C@H](CC(N)=O)NC(=O)[C@H](CCC(N)=O)NC1=O` [OXYTOCIN DIMER] returned a Volume of urine of 6.4 mL. Also, the Uterotonic activity in the assay filed under Rattus norvegicus [2] stood at 1.37 IU mg-1; in the assay with Rattus norvegicus [5], 13.8 IU mg-1. Also, the Pressor response in the assay with Rattus norvegicus [3] was determined as 0.5 IU mg-1. Further, the Antidiuretic activity in the assay with Rattus norvegicus [4] is recorded as approximately 10%. The compound also gave a Na in the assay on Rattus norvegicus [6] of 1150 µmol.
The compound `CC[C@@H](C)[C@H]1NC(=O)[C@H](Cc2ccc(O)cc2)NC(=O)[C@@H](N)CSSC[C@@H](C(=O)N2CCC[C@@H]2C(=O)N[C@@H](CC(C)C)C(=O)NCC(N)=O)NC(=O)[C@H](CC(N)=O)NC(=O)[C@@H](CCC(N)=O)NC(=O)[C@H]([C@@H](C)CC)NC(=O)[C@@H](Cc2ccc(O)cc2)NC(=O)[C@H](N)CSSC[C@H](C(=O)N2CCC[C@H]2C(=O)N[C@H](CC(C)C)C(=O)NCC(N)=O)NC(=O)[C@@H](CC(N)=O)NC(=O)[C@H](CCC(N)=O)NC1=O` displayed a K in the assay on Rattus norvegicus [7] of 231 µmol. Moreover, the T1/2 in the assay listed under Rattus norvegicus [8] stood at 3.47 h.
In the case of `CC[C@@H](C)[C@H]1NC(=O)CC2(CCCCC2)SSC[C@@H](C(=O)N2CCC[C@H]2C(=O)N[C@@H](CC(C)C)C(=O)NCC(N)=O)NC(=O)[C@H](CC(N)=O)NC(=O)[C@H](CCC(N)=O)NC(=O)[C@H]([C@@H](C)CC)NC(=O)[C@H](Cc2ccc(O)cc2)NC(=O)[C@@H](N)CSSC[C@@H](C(=O)N2CCC[C@H]2C(=O)N[C@@H](CCCN=C(N)N)C(=O)NCC(N)=O)NC(=O)[C@H](CC(N)=O)NC(=O)[C@H]([C@@H](C)CC)NC(=O)[C@H](Cc2ccccc2)NC1=O`, the Volume of urine in the assay with Rattus norvegicus [1] came out at 13.1 mL; in the assay with Rattus norvegicus [10] it was 6.3 mL. Moreover, the Uterotonic activity in the assay listed under Rattus norvegicus [2] and with Rattus norvegicus [5] was 0.8 IU mg-1 each time. In addition, the Pressor response with Rattus norvegicus [3] is on record as 0 IU mg-1. Moreover, the Na in the assay with Rattus norvegicus [9] stood at 358 µmol; with Rattus norvegicus [6], 480 µmol.
Regarding `CC[C@H](C)[C@@H]1NC(=O)CC2(CCCCC2)SSC[C@H](N)C(=O)N[C@@H](Cc2ccc(O)cc2)C(=O)N[C@@H]([C@@H](C)CC)C(=O)N[C@@H](CCC(N)=O)C(=O)N[C@@H](CC(N)=O)C(=O)N[C@H](C(=O)N2CCC[C@@H]2C(=O)N[C@@H](CC(C)C)C(=O)NCC(N)=O)CSSC[C@@H](C(=O)N2CCC[C@H]2C(=O)N[C@@H](CCCN=C(N)N)C(=O)NCC(N)=O)NC(=O)[C@H](CC(N)=O)NC(=O)[C@H]([C@@H](C)CC)NC(=O)[C@H](Cc2ccccc2)NC1=O`, the K in the assay on Rattus norvegicus [7] is 162 µmol; with Rattus norvegicus [11], 217 µmol. In the assay filed under Rattus norvegicus [8], this compound had a T1/2 of 0.7 h.
As for `CC[C@H](C)[C@@H]1NC(=O)[C@H](Cc2ccc(O)cc2)NC(=O)[C@@H](N)CSSC[C@@H](C(=O)N2CCC[C@H]2C(=O)N[C@@H](CC(C)C)C(=O)NCC(N)=O)NC(=O)[C@H](CC(N)=O)NC(=O)[C@H](CCC(N)=O)NC1=O` [OXYTOCIN], the Volume of urine in the assay on Rattus norvegicus [1] was 11.3 mL; in the assay on Rattus norvegicus [13] it was 4.8 mL. Further, the Uterotonic activity in the assay listed under Rattus norvegicus [2] and with Rattus norvegicus [5] was 450 IU mg-1 throughout. For the same compound, the figures for the Antidiuretic activity with Rattus norvegicus [12] and with Rattus norvegicus [4] were 5 IU mg-1 and 100%, respectively. The Pressor response in the assay on Rattus norvegicus [3] was 4.5 IU mg-1. The figures for the K in the assay on Rattus norvegicus [7] and in the assay with Rattus norvegicus [11] were 287 µmol and 202 µmol, respectively. The Na came out at 563 µmol in the assay on Rattus norvegicus [9] and 773 µmol with Rattus norvegicus [6]. In the assay filed under Rattus norvegicus [8], this compound yielded a T1/2 of 2.97 h.
Take `CC[C@@H](C)[C@H]1NC(=O)CC2(CCCCC2)SSC[C@H](N)C(=O)N[C@@H](Cc2ccc(O)cc2)C(=O)N[C@@H]([C@@H](C)CC)C(=O)N[C@@H](CCC(N)=O)C(=O)N[C@@H](CC(N)=O)C(=O)N[C@H](C(=O)N2CCC[C@H]2C(=O)N[C@@H](CC(C)C)C(=O)NCC(N)=O)CSSC[C@@H](C(=O)N2CCC[C@H]2C(=O)N[C@@H](CCCN=C(N)N)C(=O)NCC(N)=O)NC(=O)[C@H](CC(N)=O)NC(=O)[C@H]([C@@H](C)CC)NC(=O)[C@H](Cc2ccccc2)NC1=O`: the Volume of urine is 14.2 mL with Rattus norvegicus [1] and 9.4 mL with Rattus norvegicus [10]. For the same compound, the Uterotonic activity in the assay filed under Rattus norvegicus [2] is 0.22 IU mg-1; with Rattus norvegicus [5], 1.1 IU mg-1. The compound also returned a Pressor response in the assay on Rattus norvegicus [3] of 0 IU mg-1. Moreover, the Na with Rattus norvegicus [9] came out at 762 µmol; in the assay with Rattus norvegicus [6], 375 µmol.
As to `CC[C@@H](C)[C@H]1NC(=O)CC2(CCCCC2)SSC[C@@H](C(=O)N2CCC[C@@H]2C(=O)N[C@@H](CC(C)C)C(=O)NCC(N)=O)NC(=O)[C@H](CC(N)=O)NC(=O)[C@H](CCC(N)=O)NC(=O)[C@H]([C@@H](C)CC)NC(=O)[C@H](Cc2ccc(O)cc2)NC(=O)[C@@H](N)CSSC[C@H](C(=O)N2CCC[C@@H]2C(=O)N[C@H](CCCN=C(N)N)C(=O)NCC(N)=O)NC(=O)[C@@H](CC(N)=O)NC(=O)[C@@H]([C@H](C)CC)NC(=O)[C@@H](Cc2ccccc2)NC1=O`, the K in the assay with Rattus norvegicus [7] amounted to 123 µmol; with Rattus norvegicus [11], 200 µmol. Further, the T1/2 in the assay filed under Rattus norvegicus [8] came to 0.817 h.
